ChEMBL document CHEMBL1275519, “In vivo pharmacodynamics of ceftobiprole against multiple bacterial pathogens in murine thigh and lung infection models” (Antimicrob Agents Chemother, 2008)
≈ marks a conversion by molar mass, not a printed value.

What was measured:
[1] = T>MIC in Streptococcus pneumoniae CDC 1329 infected CD1 neutropenic mouse at 2-log kill dose of 5.51 mg/kg, sc administered every 6 hrs; format: functional; settings: route subcutaneous
[2] = T>MIC in Escherichia coli ATCC 25922 infected CD1 neutropenic mouse at 2-log kill dose of 42.4 mg/kg, sc administered every 6 hrs; format: functional; settings: route subcutaneous
[3] = T>MIC in Streptococcus pneumoniae CDC-145 infected CD1 neutropenic mouse at static dose of 0.956 mg/kg, sc administered every 6 hrs; format: functional; settings: route subcutaneous
Outline: (§1)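 Neutropenic mice (cyclophosphamide i.p. 150 and 100 mg/kg, 4 and 1 days pre-infection) given 0.1 ml thigh inoculum (1:10 dilution of 10^8 CFU/ml), then treated from 2 h post-infection for 24 h with s.c. ceftobiprole medocaril (0.010–160 mg/kg) at varied intervals. Thigh CFU plated from homogenates. Static dose came from a sigmoid Hill model, and T>MIC was estimated from mouse PK and MIC.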

[4] = Cmax in CD1 neutropenic mouse with bacterial infection in thigh at 10 mg/kg, sc; settings: in vivo
[5] = T>MIC in methicillin-resistant Staphylococcus aureus 22115 infected CD1 neutropenic mouse at 2-log kill dose of 34.4 mg/kg, sc administered every 6 hrs; format: functional; settings: route subcutaneous
Streptococcus pneumoniae [6] = assay: Antimicrobial activity against Streptococcus pneumoniae ATCC 10813 by broth dilution method; format: functional
Outline: (§2)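 Ceftobiprole MIC determined by CLSI (NCCLS) broth microdilution.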

[7] = T>MIC in methicillin-resistant Staphylococcus aureus 11888 infected CD1 neutropenic mouse at 2-log kill dose of 40.2 mg/kg, sc administered every 6 hrs; format: functional; settings: route subcutaneous
[8] = T>MIC in Streptococcus pneumoniae MNO-418 infected CD1 neutropenic mouse at 2-log kill dose of 0.624 mg/kg, sc administered every 6 hrs; format: functional; settings: route subcutaneous
[9] = T>MIC in Enterobacter cloacae 4567 infected CD1 neutropenic mouse at static dose of 3.28 mg/kg, sc administered every 3 hrs; format: functional; settings: route subcutaneous; outline: as §1
[10] = Cmax in CD1 neutropenic mouse with bacterial infection in thigh at 160 mg/kg, sc; format: ADME, organism-based; set-up: dose 160 mg/kg, route subcutaneous; settings: in vivo
Outline: (§3)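 Neutropenic thigh-infected mice (cyclophosphamide i.p. 150 mg/kg day −4, 100 mg/kg day −1) given single s.c. ceftobiprole medocaril doses; two groups of three mice per dose bled retro-orbitally at 0.5–6 h, each animal 3–4 times. Total serum drug measured by agar diffusion bioassay with E. coli NIH-J (linear 0.25–256 μg/ml). Cmax, t1/2 and AUC from one-compartment model.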

Staphylococcus aureus [11] = assay: Antimicrobial activity against Staphylococcus aureus ATCC Smith by broth dilution method; format: functional
Outline: (§4)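 Ceftobiprole MIC by broth microdilution per Clinical and Laboratory Standards Institute (formerly NCCLS) methods, using ceftobiprole standard powder.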

[12] = AUC in CD1 neutropenic mouse with bacterial infection in thigh at 40 mg/kg, sc; format: ADME, organism-based; set-up: dose 40 mg/kg, route subcutaneous; settings: plasma; outline: as §3
Streptococcus pneumoniae [13] = assay: Antimicrobial activity against Streptococcus pneumoniae CDC 145 by broth dilution method; format: functional; outline: as §2
Staphylococcus aureus [14] = assay: Antimicrobial activity against methicillin-resistant Staphylococcus aureus 12248 by broth dilution method; format: functional; outline: as §4
[15] = T>MIC in Staphylococcus aureus […] infected CD1 neutropenic mouse at 2-log kill dose of 10.3 mg/kg, sc administered every 6 hrs; format: functional; settings: route subcutaneous
[16] = T>MIC in Enterobacter cloacae 4567 infected CD1 neutropenic mouse at 2-log kill dose of 4.67 mg/kg, sc administered every 3 hrs; format: functional; settings: route subcutaneous
Staphylococcus aureus [17] = assay: Antimicrobial activity against Staphylococcus aureus ATCC 22923 by broth dilution method; format: functional; outline: as §4
[18] = T>MIC in methicillin-resistant Staphylococcus aureus 11888 infected CD1 neutropenic mouse at static dose of 22.6 mg/kg, sc administered every 6 hrs; format: functional; settings: route subcutaneous
Staphylococcus aureus [19] = assay: Antimicrobial activity against Staphylococcus aureus ATCC 33591 by broth dilution method; format: functional; outline: as §4
[20] = T>MIC in Enterobacter cloacae 2249 infected CD1 neutropenic mouse at static dose of 22.2 mg/kg, sc administered every 3 hrs; format: functional; settings: route subcutaneous; outline: as §1
[21] = T>MIC in Streptococcus pneumoniae CDC 673 infected CD1 neutropenic mouse at 2-log kill dose of 29 mg/kg, sc administered every 6 hrs; format: functional; settings: route subcutaneous
Staphylococcus aureus [22] = assay: Antimicrobial activity against methicillin-resistant Staphylococcus aureus 22115 by broth dilution method; format: functional; outline: as §4
[23] = T>MIC in Klebsiella pneumoniae infected CD1 neutropenic mouse at 2-log kill dose of 43.8 mg/kg, sc administered every 6 hrs; format: functional; settings: route subcutaneous
[24] = T>MIC in Streptococcus pneumoniae CDC 1293 infected CD1 neutropenic mouse at static dose of 2.72 mg/kg, sc administered every 6 hrs; format: functional; settings: route subcutaneous; outline: as §1
[25] = T>MIC in Streptococcus pneumoniae CDC 673 infected CD1 neutropenic mouse at static dose of 6.68 mg/kg, sc administered every 6 hrs; format: functional; settings: route subcutaneous; outline: as §1
[26] = T>MIC in Klebsiella pneumoniae infected CD1 neutropenic mouse at static dose of 6.61 mg/kg, sc administered every 6 hrs; format: functional; settings: route subcutaneous; outline: as §1
Streptococcus pneumoniae [27] = assay: Antimicrobial activity against Streptococcus pneumoniae CDC 1329 by broth dilution method; format: functional; outline: as §2
[28] = T>MIC in Enterobacter cloacae 2249 infected CD1 neutropenic mouse at 2-log kill dose of 155 mg/kg, sc administered every 3 hrs; format: functional; settings: route subcutaneous
[29] = T>MIC in Streptococcus pneumoniae CDC-145 infected CD1 neutropenic mouse at 2-log kill dose of 3.27 mg/kg, sc administered every 6 hrs; format: functional; settings: route subcutaneous
[30] = T>MIC in Staphylococcus aureus ATCC Smith infected CD1 neutropenic mouse at 2-log kill dose of 9.60 mg/kg, sc administered every 6 hrs; format: functional; settings: dose 9.6 mg/kg; route subcutaneous
[31] = Half life in CD1 neutropenic mouse with bacterial infection in thigh at 10 mg/kg, sc; settings: in vivo
Streptococcus pneumoniae [32] = assay: Antimicrobial activity against Streptococcus pneumoniae CDC 673 by broth dilution method; format: functional; outline: as §4
Staphylococcus aureus [33] = assay: Antimicrobial activity against methicillin-resistant Staphylococcus aureus 11888 by broth dilution method; format: functional; outline: as §4

In the case of `Nc1nc(/C(=N/O)C(=O)N[C@@H]2C(=O)N3C(C(=O)O)=C(/C=C4\CCN([C@@H]5CCNC5)C4=O)CS[C@H]23)ns1` [CEFTOBIPROLE], the “fT>MIC” value [1] was 27%, the “fT>MIC” value [2] was 57.8% and the “fT>MIC” value [3] was 15.2%. The Cmax [4] was 10.8 µg/mL, the “fT>MIC” value [5] was 29.6% and the MIC (Streptococcus pneumoniae [6]) was 0.03 µg/mL (≈ 0.0561 µM). The “fT>MIC” value [7] was 27.4%, the “fT>MIC” value [8] was 31.8% and the “fT>MIC” value [9] was 35.6%. It also gave a Cmax [10] of 144 µg/mL, an MIC (Staphylococcus aureus [11]) of 0.5 µg/mL (≈ 0.935 µM) and an AUC [12] of 27800 ng·h/mL. For the same compound, the MIC (Streptococcus pneumoniae [13]) was 0.25 µg/mL (≈ 0.468 µM), the MIC (Staphylococcus aureus [14]) was 2 µg/mL (≈ 3.74 µM) and the “fT>MIC” value [15] was 26.5%. For the same compound, the “fT>MIC” value [16] was 40.9%, the MIC (Staphylococcus aureus [17]) was 0.5 µg/mL (≈ 0.935 µM) and the “fT>MIC” value [18] was 22.5%. The MIC (Staphylococcus aureus [19]) was 1 µg/mL (≈ 1.87 µM), the “fT>MIC” value [20] was 44.6% and the “fT>MIC” value [21] was 29.7%. The MIC (Staphylococcus aureus [22]) was 1 µg/mL (≈ 1.87 µM), the “fT>MIC” value [23] was 59.2% and the “fT>MIC” value [24] was 16.3%. The “fT>MIC” value [25] was 18.5%, the “fT>MIC” value [26] was 41.2% and the MIC (Streptococcus pneumoniae [27]) was 0.25 µg/mL (≈ 0.468 µM). The “fT>MIC” value [28] was 100%, the “fT>MIC” value [29] was 23% and the “fT>MIC” value [30] was 25.9%. For the same compound, the half-life [31] was 19 min, the MIC (Streptococcus pneumoniae [32]) was 1 µg/mL (≈ 1.87 µM) and the MIC (Staphylococcus aureus [33]) was 2 µg/mL (≈ 3.74 µM).
